The source of these data is ChEMBL document CHEMBL4342410, “Design and Discovery of N-(3-(2-(2-Hydroxyethoxy)-6-morpholinopyridin-4-yl)-4-methylphenyl)-2-(trifluoromethyl)isonicotinamide, a Selective, Efficacious, and Well-Tolerated RAF Inhibitor Targeting RAS Mutant Cancers: The Path to the Clinic” (J Med Chem, 2020).

For orientation: AUC means concentration integrated over time. A low value points to low exposure. In general, AUC(0-inf) refers to total exposure, with the tail of the curve extrapolated. Lower therefore signals low exposure. What is called solubility (thermodynamic) is the concentration in solution at equilibrium with solid. A word on the pKd: it is the negative decadic logarithm of the Kd, by convention in mol/L. What is called Cmax is the peak of the concentration-time curve. By T/C is commonly meant the result in the treated group divided by that in the control group, in per cent. As usually defined, the Papp A→B is the apparent permeability from the apical to the basolateral side of a cell layer. The bioavailability is dose-corrected exposure relative to a reference, in per cent. Low values mean poor availability, high ones good availability. What is called inhibition in vivo is how much of the control response was suppressed. Broadly, the Tmax is the time from dosing to the highest level.

pKd: −log10 of the molar value. ≈ marks a conversion by molar mass, not a printed value.

In data set [1] the test system is Rattus norvegicus. Nature of the data set: In vivo inhibition of CRAF in po dosed nude rat xenografted with human Calu6 cells harboring KRAS Q61K mutant assessed as reduction in tumor MEK phosphorylation administered as single dose measured after 1 to 48 hrs by sandwich ELISA. In kind it is functional, organism-based. An outline of the steps:
(§1)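 Calu-6 (KRAS Q61K) xenograft-bearing nude rats were given a single oral dose of 15, 35, 75 or 150 mg/kg. Tumor and blood were sampled at 1, 4, 7, 24 and 48 h post-dose. Tumor pMEK was quantified by MSD immunoassay and expressed as percent pMEK. Free plasma exposure was determined in parallel.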
On the technique in general: A xenograft is tissue or cells of one species grown in another, often human tumour cells in immunodeficient mice.

Data set [2] is described as follows: AUC (0 to 24 hrs) in nude rat xenografted with human Calu6 cells harboring KRAS Q61K mutant at 75 mg/kg, po administered daily for 18 days starting from day 13 post tumor implantation and measured on day 31. The settings on record: in vivo. In kind it is ADME, organism-based. Details: time < 24 hr, dose 75 mg/kg, route oral. An outline of the steps: (§2)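 Nude rats carrying Calu-6 (KRAS Q61K) NSCLC xenografts were dosed p.o. once daily at 15, 35, 75 or 150 mg/kg from day 13 to day 31 after implant. Plasma was collected after the last dose and drug concentration was measured. AUC and Cmax were calculated per dose on day 31.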

For data set [3], the system named is RAF proto-oncogene serine/threonine-protein kinase (Homo sapiens), P04049 [Y340E,Y341E]. Briefly: Binding affinity to CRAF Y340E/Y341E mutant (unknown origin) assessed as dissociation half life by rapid dilution method. The method, boiled down:
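Full-length CRAF carrying activating Y340E/Y341E was used in a kinase activity assay. Dissociation was measured by the rapid dilution method, and recovery of enzyme activity was followed over 6 hours of incubation. The dissociation half-life was derived from that recovery.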

The nature of data set [4]: AUC (0 to 24 hrs) in nude rat xenografted with human Calu6 cells harboring KRAS Q61K mutant at 35 mg/kg, po administered daily for 18 days starting from day 13 post tumor implantation and measured on day 31. In kind it is ADME, organism-based. Conditions: in vivo. Details: dose 35 mg/kg, time < 24 hr, route oral. The method, boiled down:
as §2

A short description of data set [5]: AUC (infinity) in dog at 0.4 mg/kg, po. Conditions: in vivo. Details: dose 0.4 mg/kg, time infinity, route oral. In kind it is ADME, organism-based, Canis lupus familiaris.
Data set [6] has as its target Epithelial discoidin domain-containing receptor 1 (Homo sapiens) (UniProt Q08345). Nature of the data set: Binding affinity to wild-type human partial length DDR1 (R565 to V876 residues) expressed in bacterial expression system at 1 uM by Kinomescan method relative to control. The method, boiled down: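 KINOMEscan competition binding panel of about 456 kinases, compound tested at 1 μM. Activity is given as % of control = [(test signal − positive control signal)/(negative control signal − positive control signal)] × 100.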

Data set [7] can be described thus: Solubility of compound in pH 6.8 Cl-free PBS buffer by shake-flask assay. In kind it is physicochemical. The method, boiled down:
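Shake-flask solubility measured in chloride-free PBS at pH 6.8.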

Data set [8] deals with Serine/threonine-protein kinase B-raf (Homo sapiens, UniProt P15056). Briefly: Binding affinity to wild-type human partial length BRAF (S429 to E741 residues) expressed in mammalian expression system by Kinomescan method.
Data set [9] in a line: Cmax in nude rat xenografted with human Calu6 cells harboring KRAS Q61K mutant at 35 mg/kg, po administered daily for 18 days starting from day 13 post tumor implantation and measured on day 31. Details: dose 35 mg/kg, route oral. In kind it is ADME, organism-based. The settings on record: in vivo. The method, boiled down:
as §2

For data set [10], the system named is Calu-6. Nature of the data set: Antitumor activity against human Calu6 cells harboring KRAS Q61K mutant xenografted in nude rat assessed as tumor growth at 15 mg/kg, po administered daily for 18 days starting from day 13 post tumor implantation and measured on day 31 relative to control. It counts as functional. An outline of the steps: (§3)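 Nude rats bearing Calu-6 (KRAS Q61K) human NSCLC xenografts received vehicle or drug p.o. daily at 15, 35, 75 or 150 mg/kg. Dosing began 13 days after tumor implantation and ran to day 31, i.e. 18 days of treatment. Tumor volumes were read out as %T/C or % regression versus vehicle on day 31. Body weight was also tracked.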

The test system of data set [11] is Calu-6. Nature of the data set: Antitumor activity against human Calu6 cells harboring KRAS Q61K mutant xenografted in po dosed nude rat assessed as increase in tumor regression administered daily for 18 days starting from day 13 post tumor implantation and measured on day 31. In kind it is functional, organism-based. The method, boiled down:
as §3

A short description of data set [12]: AUC (infinity) in mouse at 4 mg/kg, po. The settings on record: in vivo. Details: dose 4 mg/kg, route oral, time infinity. It counts as ADME, organism-based.
Data set [13] in a line: Toxicity in human Calu6 cells harboring KRAS Q61K mutant xenografted nude rat assessed as change in body weight at 15 to 150 mg/kg, po administered daily for 18 days starting from day 13 post tumor implantation and measured during compound dosing. In kind it is organism-based. Conditions: in vivo, 432 h. The method, boiled down: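 Nude rats bearing Calu-6 (KRAS Q61K) NSCLC xenografts were dosed orally once daily with vehicle or 15, 35, 75 or 150 mg/kg. Dosing ran from day 13 after implantation until day 31. Body weight was tracked and expressed as percent change from initial for each treatment group versus the vehicle control.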

Data set [14] in a line: AUC (0 to 24 hrs) in nude rat xenografted with human Calu6 cells harboring KRAS Q61K mutant at 150 mg/kg, po administered daily for 18 days starting from day 13 post tumor implantation and measured on day 31. In kind it is ADME, organism-based. More on the design: dose 150 mg/kg, time < 24 hr, route oral. The settings on record: in vivo. The method, boiled down: as §2
The nature of data set [15]: Clearance in dog at 0.2 mg/kg, iv or 0.4 mg/kg, po. It counts as ADME, organism-based, Canis lupus familiaris. Conditions: in vivo.
Data set [16] is described as follows: AUC (0 to 24 hrs) in nude rat xenografted with human Calu6 cells harboring KRAS Q61K mutant at 15 mg/kg, po administered daily for 18 days starting from day 13 post tumor implantation and measured on day 31. In kind it is ADME, organism-based. Details: dose 15 mg/kg, time < 24 hr, route oral. Conditions: in vivo. An outline of the steps:
as §2

Data set [17] concerns the target Platelet-derived growth factor receptor beta (Homo sapiens, UniProt P09619). Nature of the data set: Binding affinity to wild-type human partial length PDGFRB (V582 to Y1009 residues) expressed in bacterial expression system by Kinomescan method.
A short description of data set [18]: Cmax in dog at 0.4 mg/kg, po. More on the design: dose 0.4 mg/kg, route oral. It counts as ADME, organism-based, Canis lupus familiaris. Conditions: in vivo.
For a further data set, the target named is Cytochrome P450 3A4 (Homo sapiens, UniProt P08684). Briefly: Time dependent inhibition of CYP3A4 in human liver microsomes assessed as inactivation rate constant at 10 uM using midazolam as substrate incubated prior to substrate addition and measured after 6 mins in presence of NADPH. It counts as ADME. The settings on record: 0.1 h. The method, boiled down:
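Human liver microsomes (0.5 mg/mL) preincubated with test compound at 10 µM and 1 mM NADPH in phosphate buffer at 37 °C for 0, 5, 15 and 30 min. Mixture then diluted 20-fold and incubated with midazolam (20 µM) at 37 °C for 6 min to measure residual CYP3A4 activity. kobs taken as the initial rate of decline of activity versus preincubation time.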
Background: Microsomes from liver hold many membrane-bound enzymes, among them those of drug oxidation.

Data set [19] in a line: Apparent permeability across apical to basolateral side in human Caco2 cells at pH 7.4 by LC/MS/MS analysis. In kind it is ADME, cell-based. The settings on record: Caco-2, pH 7.4. A general note: Passage across Caco-2 layers is used to estimate intestinal permeability.
Data set [20] is described as follows: Oral bioavailability in mouse at 4 mg/kg. Conditions: in vivo. In kind it is ADME, organism-based.
Data set [21] concerns Rattus norvegicus. Briefly: In vivo inhibition of CRAF in nude rat xenografted with human Calu6 cells harboring KRAS Q61K mutant assessed as reduction in tumor MEK phosphorylation at 150 mg/kg, po administered as single dose measured after 24 hrs by sandwich ELISA relative to control. In kind it is functional. The settings on record: Calu-6, po. The method, boiled down:
as §1

A short description of data set [22]: Volume of distribution at steady state in dog at 0.2 mg/kg, iv or 0.4 mg/kg, po. It counts as ADME, organism-based, Canis lupus familiaris. Conditions: in vivo, read-out: Vdss.
Data set [23] is described as follows: Tmax in nude rat xenografted with human Calu6 cells harboring KRAS Q61K mutant at 150 mg/kg, po administered daily for 18 days starting from day 13 post tumor implantation and measured on day 31. It counts as ADME, organism-based. The settings on record: in vivo. An outline of the steps: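 Calu-6 xenograft nude rats were dosed orally once daily at 15, 35, 75 or 150 mg/kg from day 13 after implantation to day 31. Plasma was collected after the last dose on day 31, drug concentrations were measured, and PK parameters including AUC were calculated for each dose.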

Chain of Cytochrome P450 3A4 (P08684 whole entry): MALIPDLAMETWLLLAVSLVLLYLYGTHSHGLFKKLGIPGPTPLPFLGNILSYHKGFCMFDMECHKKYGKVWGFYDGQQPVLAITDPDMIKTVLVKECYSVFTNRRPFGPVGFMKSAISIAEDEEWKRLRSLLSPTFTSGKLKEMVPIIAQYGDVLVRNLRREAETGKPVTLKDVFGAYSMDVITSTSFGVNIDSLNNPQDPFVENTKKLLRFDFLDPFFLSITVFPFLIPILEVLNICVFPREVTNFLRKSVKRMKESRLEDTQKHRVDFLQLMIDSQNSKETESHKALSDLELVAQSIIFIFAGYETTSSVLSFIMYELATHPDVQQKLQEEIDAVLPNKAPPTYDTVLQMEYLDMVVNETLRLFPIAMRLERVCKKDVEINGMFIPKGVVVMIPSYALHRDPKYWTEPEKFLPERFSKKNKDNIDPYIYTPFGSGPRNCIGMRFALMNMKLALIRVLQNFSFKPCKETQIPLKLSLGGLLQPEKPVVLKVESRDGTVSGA
Chain of Serine/threonine-protein kinase B-raf (P15056 whole entry, the tested form may be a part): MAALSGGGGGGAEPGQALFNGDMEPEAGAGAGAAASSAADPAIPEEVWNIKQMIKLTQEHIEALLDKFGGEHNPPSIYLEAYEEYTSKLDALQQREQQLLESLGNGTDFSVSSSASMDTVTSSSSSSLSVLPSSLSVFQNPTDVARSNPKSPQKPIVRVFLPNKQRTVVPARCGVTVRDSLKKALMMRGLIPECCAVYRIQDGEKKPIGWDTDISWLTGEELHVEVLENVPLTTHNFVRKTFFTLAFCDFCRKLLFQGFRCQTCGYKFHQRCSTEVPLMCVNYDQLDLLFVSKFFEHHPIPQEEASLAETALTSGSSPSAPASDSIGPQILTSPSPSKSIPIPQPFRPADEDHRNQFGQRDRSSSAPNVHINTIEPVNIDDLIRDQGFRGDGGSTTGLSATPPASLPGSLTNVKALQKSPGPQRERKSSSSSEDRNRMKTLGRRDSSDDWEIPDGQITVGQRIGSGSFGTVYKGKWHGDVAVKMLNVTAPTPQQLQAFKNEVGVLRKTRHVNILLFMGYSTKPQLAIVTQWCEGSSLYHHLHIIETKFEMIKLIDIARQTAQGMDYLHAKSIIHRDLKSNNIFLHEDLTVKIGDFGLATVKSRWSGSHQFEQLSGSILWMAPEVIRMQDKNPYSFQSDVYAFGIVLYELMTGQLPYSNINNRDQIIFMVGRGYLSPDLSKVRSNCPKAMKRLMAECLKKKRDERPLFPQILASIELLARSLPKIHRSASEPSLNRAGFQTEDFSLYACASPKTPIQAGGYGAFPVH
Chain of Platelet-derived growth factor receptor beta (P09619 whole entry, the tested form may be a part): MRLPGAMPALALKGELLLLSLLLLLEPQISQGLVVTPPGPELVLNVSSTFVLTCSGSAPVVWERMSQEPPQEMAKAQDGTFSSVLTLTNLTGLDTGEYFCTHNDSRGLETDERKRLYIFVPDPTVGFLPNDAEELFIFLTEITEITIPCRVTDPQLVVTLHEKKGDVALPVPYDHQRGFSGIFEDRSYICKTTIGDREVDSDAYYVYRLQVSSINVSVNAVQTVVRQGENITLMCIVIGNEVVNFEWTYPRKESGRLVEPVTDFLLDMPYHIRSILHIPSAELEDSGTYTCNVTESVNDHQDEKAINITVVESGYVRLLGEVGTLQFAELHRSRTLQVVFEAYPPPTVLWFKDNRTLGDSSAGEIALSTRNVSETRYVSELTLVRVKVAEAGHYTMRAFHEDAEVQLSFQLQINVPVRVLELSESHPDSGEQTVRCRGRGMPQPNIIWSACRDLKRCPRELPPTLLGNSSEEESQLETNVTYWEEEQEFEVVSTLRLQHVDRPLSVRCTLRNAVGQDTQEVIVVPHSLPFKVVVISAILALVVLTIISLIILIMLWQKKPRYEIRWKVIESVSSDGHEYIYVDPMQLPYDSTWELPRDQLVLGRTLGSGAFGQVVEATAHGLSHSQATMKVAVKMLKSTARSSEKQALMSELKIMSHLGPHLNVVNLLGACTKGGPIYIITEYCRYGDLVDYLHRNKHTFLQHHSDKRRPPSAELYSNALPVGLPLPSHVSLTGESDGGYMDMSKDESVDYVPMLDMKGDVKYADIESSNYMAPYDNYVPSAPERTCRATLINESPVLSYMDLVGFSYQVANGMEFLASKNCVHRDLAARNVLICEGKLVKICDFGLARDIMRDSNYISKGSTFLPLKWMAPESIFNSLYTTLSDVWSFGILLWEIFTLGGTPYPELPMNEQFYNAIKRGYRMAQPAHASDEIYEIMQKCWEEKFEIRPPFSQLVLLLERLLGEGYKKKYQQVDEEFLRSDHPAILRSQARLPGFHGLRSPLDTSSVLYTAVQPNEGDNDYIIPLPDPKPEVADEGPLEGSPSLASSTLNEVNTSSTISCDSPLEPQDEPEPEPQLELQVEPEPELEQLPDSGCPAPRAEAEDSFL
Chain of Epithelial discoidin domain-containing receptor 1 (Homo sapiens) (Q08345 whole entry, the tested form may be a part): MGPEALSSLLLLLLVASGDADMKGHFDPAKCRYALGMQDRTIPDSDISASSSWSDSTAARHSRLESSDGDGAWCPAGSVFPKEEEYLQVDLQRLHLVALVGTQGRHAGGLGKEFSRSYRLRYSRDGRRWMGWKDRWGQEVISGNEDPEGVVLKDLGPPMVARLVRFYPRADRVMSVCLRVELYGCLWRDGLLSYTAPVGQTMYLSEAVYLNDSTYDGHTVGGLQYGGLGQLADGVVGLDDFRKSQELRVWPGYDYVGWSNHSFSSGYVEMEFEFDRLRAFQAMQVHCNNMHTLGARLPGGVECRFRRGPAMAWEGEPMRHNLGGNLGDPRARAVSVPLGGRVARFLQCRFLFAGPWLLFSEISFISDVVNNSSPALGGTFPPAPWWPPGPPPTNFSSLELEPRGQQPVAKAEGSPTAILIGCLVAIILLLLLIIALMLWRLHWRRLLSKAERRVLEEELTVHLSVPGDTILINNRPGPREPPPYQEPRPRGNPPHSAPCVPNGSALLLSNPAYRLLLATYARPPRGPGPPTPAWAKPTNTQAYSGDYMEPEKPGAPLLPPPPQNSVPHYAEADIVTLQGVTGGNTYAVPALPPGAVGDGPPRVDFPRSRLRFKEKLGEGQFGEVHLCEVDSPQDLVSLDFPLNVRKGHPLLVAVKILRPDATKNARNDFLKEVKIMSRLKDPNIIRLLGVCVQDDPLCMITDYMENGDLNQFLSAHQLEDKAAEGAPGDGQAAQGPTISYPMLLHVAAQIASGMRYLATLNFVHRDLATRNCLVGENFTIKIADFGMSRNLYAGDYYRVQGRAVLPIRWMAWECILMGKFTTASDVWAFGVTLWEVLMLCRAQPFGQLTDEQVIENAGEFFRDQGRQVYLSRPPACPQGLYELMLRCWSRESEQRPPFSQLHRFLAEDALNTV

With `Cc1ccc(NC(=O)c2ccnc(C(F)(F)F)c2)cc1-c1cc(OCCO)nc(N2CCOCC2)c1` [NAPORAFENIB], the inhibition entry in the data set with Rattus norvegicus [1] is “Dose-dependent effect”. The AUC at 24 h worked out at 105 µM·h in data set [2], 25.2 µM·h in data set [4], 217 µM·h in [14] and 7.91 µM·h in data set [16]. The T1/2 in data set [3] is greater than 6.5 h. For the same compound, the total exposure AUC(0-inf) turned out to be 3.1 µM·h in [5] and 4.3 µM·h in [12]. Moreover, the Activity in data set [6] was greater than 99%; in the data set with Calu-6 [11] it was “Dose-dependent effect”; in data set [13], “Non-Toxic”. Moreover, the solubility (thermodynamic) in data set [7] turned out to be 20 µM (≈ 10 µg/mL). In addition, the pKd was 8.89 in data set [8] and 7.85 in [17]. The Cmax in data set [9] came out at 2350 nM; in data set [18], 400 nM. For the same compound, the T/C with Calu-6 [10] is on record as 29%. This compound also gave a clearance in data set [15] of 3.5 mL/min/kg. On Cytochrome P450 3A4, the K came to 0.01 min⁻¹. Also, in data set [19], the Papp A→B came to 9 ×10⁻⁶ cm/s. This compound came in with a bioavailability in data set [20] of 65%. Further, the inhibition in vivo at 150 mg/kg in the data set on Rattus norvegicus [21] amounted to 70%. Also, in [22], the Vd was 1.7 L/kg. In addition, in data set [23], the Tmax amounted to 5.5 h.
